Sampled rows, rich in hits. Any-hit rate of the full collection: about 4.2%.
CHO parental Ca = counter-screen: ATP calcium response change in parental CHO cells; parental CHO-K1, ATP-induced calcium, Fluo-8 fluorescence; inhibition, % at 5.6 µM; 330,000 tested, 0.63% active;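 active means inhibition above that plate's mean sample inhibition plus 3 SD, cut at about 26% in these data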;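 further: 0% = ATP-challenged DMSO wells and 100% = DMSO wells without ATP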
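Material: Parental CHO cells | Reagent: ATP | Compound dosing: Single nominal dose of 5.6 µM per compound | Detection: Intracellular calcium via Fluo-8 no-wash fluorescent dye | Read-out: % inhibition of ATP-induced calcium mobilization | Benchmarks: Low control ATP plus DMSO, high control DMSO only | Replicates: Singlicate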
TAAR1 ag = agonists of human TAAR1; 360,000 tested, 0.99% active; CHO RD-HGA16 TAAR1, Fluo-8 calcium fluorescence; vehicle wells 0%, saturating PEA agonist 100%; activation, % at 3 µM; Q96RJ0;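 active means activation above the mean activation of all test compounds in the run plus 3 SD, cut at about 38% in these data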
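Assay system – CHO-derived RD-HGA16 cells with stable Gα16 and human TAAR1 · Compound dosing – one-point dosing at 3 µM (nominal) · Incubation – 17-24 h seeding, 75 min 37 °C dye, 30 min RT · Measured by – kinetic Fluo-8 calcium fluorescence · Control set – DMSO vehicle as 0%, PEA at EC100 as 100% · Repeats – single well for each compound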
OX1R antag-1 = blocks the human orexin 1 receptor; 330,000 tested, 1.8% active; AID 485270; O43613; OX1R-expressing cells, FRET antagonist read-out; inhibition, % at 6.6 µM; in the data active means inhibition mostly above about 38%, no sharp cut-off; inactive means mostly below about 40%;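 further: 0% = agonist challenge alone and 100% = reference antagonist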
Target sequence (O43613 whole entry, looked up): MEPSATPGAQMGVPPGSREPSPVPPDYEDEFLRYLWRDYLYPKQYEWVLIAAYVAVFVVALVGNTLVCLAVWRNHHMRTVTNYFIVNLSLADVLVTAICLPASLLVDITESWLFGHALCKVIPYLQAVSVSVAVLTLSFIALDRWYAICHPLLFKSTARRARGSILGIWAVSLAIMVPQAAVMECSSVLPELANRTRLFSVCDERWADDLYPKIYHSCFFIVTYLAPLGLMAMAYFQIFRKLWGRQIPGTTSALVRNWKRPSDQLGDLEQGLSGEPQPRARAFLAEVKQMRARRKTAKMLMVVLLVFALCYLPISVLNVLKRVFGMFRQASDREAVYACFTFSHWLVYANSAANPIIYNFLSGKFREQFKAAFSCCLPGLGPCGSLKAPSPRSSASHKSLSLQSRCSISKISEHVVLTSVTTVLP
OX1R antag-2 = antagonists of human orexin 1 receptor; O43613; CHO/OX1R cells, Fluo-8 calcium fluorescence, orexin A; inhibition, % at 5 µM; 330,000 tested, 0.43% active; AID 434989;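 active means inhibition above its plate's threshold, mean inhibition of all tested compounds on the plate plus 3 SD, cut at about 37% in these data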;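 further: 0% = orexin A challenge wells and 100% = SB-334867-A antagonist wells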
GalR3 antagonist = human GalR3 antagonism; O60755; HEK293 GalR3-CNG cAMP membrane potential fluorescence; galR3 body fused to GalR1 C-terminus; inhibition, % at 3 µM; 360,000 tested, 0.44% active; AID 651719;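 active means inhibition above the screen-wide average plus 3 SD, cut at about 13% in these data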;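 further: forskolin and galanin both at EC90 stimulate the cells; cAMP rise reported by CNG channel membrane potential dye signal; 0% = forskolin plus galanin with DMSO and 100% = forskolin alone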
Target sequence (O60755 1-299 limits assumed): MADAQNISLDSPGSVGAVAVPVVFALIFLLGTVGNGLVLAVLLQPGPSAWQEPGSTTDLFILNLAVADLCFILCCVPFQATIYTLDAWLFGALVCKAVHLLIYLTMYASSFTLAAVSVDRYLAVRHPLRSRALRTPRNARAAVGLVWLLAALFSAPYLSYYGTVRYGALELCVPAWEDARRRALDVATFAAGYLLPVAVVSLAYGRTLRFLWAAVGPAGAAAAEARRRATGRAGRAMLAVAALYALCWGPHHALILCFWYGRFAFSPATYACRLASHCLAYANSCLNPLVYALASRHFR
TAAR1 antag = human TAAR1 antagonism; 360,000 tested, 1.5% active; Q96RJ0; AID 624466; CHO RD-HGA16 TAAR1, Fluo-8 calcium fluorescence, antagonist; inhibition, % at 3 µM;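 active means inhibition above a per-plate cutoff, the mean inhibition of test compounds on that plate plus 3 SD, cut at about 49% in these data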;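 further: 0% = DMSO plus EC80 beta-PEA response and 100% = DMSO alone without agonist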
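Test system: RD-HGA16 CHO cells with stable hTAAR1 and Gα16 / Probe or stimulus: EC80 β-phenethylamine stimulus / Times: seeding 17-24 h prior, 75-min 37 °C, 30-min RT dye loading / Detection: Fluo-8 calcium-sensitive fluorescence / Read-out basis: % inhibition scaled between DMSO and EC80 PEA controls / Repeats: singlicate, one well per test compound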
OX1R HTRF conf = OX1R (human) antagonism, HTRF confirmed. shares compounds with OX1R antag-1. OX1R-expressing cells, HTRF antagonist assay. inhibition, % at 6.6 µM. 1,800 tested, 49% active. AID 492964; in the data active means inhibition above about 55%;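 further: CHO cells expressing OX1R stimulated with orexin A at about EC80; 0% = agonist challenge alone and 100% = reference antagonist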
CHO-K1 HTRF = signal in parental CHO-K1 cells, OX1R antagonist counter-screen | AID 493232 | 1,800 tested, 48% active | HTRF counterscreen | inhibition, % at 6.6 µM | shares compounds with OX1R antag-1; in the data active means inhibition above about 17%;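 further: 0% = agonist challenge with vehicle and 100% = vehicle alone without agonist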
TAAR1 nonsel count = counter-screen for TAAR1 antagonists: nonselective antagonists | inhibition, % at 3 µM | 2,400 tested, 77% active | shares compounds with TAAR1 antag | counterscreen cell line, calcium fluorescence, antagonist mode; in the data active means inhibition above about 22%;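 further: CHO-Ga16 host cells stimulated with ATP at an EC80 level; 0% = agonist EC80 plus vehicle and 100% = vehicle without agonist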
TAAR1 ant conf = human TAAR1 antagonism, confirmed; shares compounds with TAAR1 antag; TAAR1-expressing cells, fluorescence antagonist read-out; inhibition, % at 3 µM; 2,400 tested, 40% active; AID 651785; in the data active means inhibition above about 49%;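 further: CHO-Ga16 host cells challenged with agonist PEA near its EC80; 0% = agonist at EC80 plus vehicle and 100% = vehicle with no agonist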
Ga16 nonsel ag = counter-screen for TAAR1 antagonists: nonselective Ga16 agonists; shares compounds with TAAR1 antag; Ga16-expressing cells, calcium fluorescence, agonist counterscreen; activation, % at 3 µM; 2,400 tested, 18% active; AID 651953; in the data active means activation above about 12%;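 further: 0% = vehicle wells and 100% = saturating stimulus response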
TAAR1 ag count = activates human TAAR1 in antagonist counter-screen; 2,400 tested, 2% active; hTAAR1 cell line, fluorescence activation, agonist mode; activation, % at 3 µM; shares compounds with TAAR1 antag; in the data active means activation above about 37%;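 further: CHO cells stably expressing TAAR1 with calcium dye readout; 0% = DMSO vehicle and 100% = full agonist response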
GalR3 antag conf = confirmation of human galanin receptor 3 antagonists | shares compounds with GalR3 antagonist | HEK293 GalR3 CNG cAMP biosensor, membrane potential fluorescence; galR3 fused to GalR1 carboxy tail; challenged with forskolin and galanin at EC90 | inhibition, % at 3 µM | 1,600 tested, 59% active | AID 652245;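 active means inhibition above the primary screen's cutoff, the mean inhibition of all screened compounds plus 3 SD, cut at about 13% in these data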;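 further: 0% = forskolin plus galanin and 100% = forskolin alone with DMSO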
CNG parental = acts as nonspecific agonist in parental HEK-CNG cells. activation, % at 3 µM. 1,600 tested, 10% active. HEK293-CNG parental cells, cAMP membrane potential fluorescence; normalised: DMSO wells 0%, forskolin wells 100%. shares compounds with GalR3 antagonist; in the data active means activation above about 1.3%
Active calls of the source: *; . = no result given; + = active, no number.

SMILES	CHO parental Ca	TAAR1 ag	OX1R antag-1	OX1R antag-2	GalR3 antagonist	TAAR1 antag	TAAR1 nonsel count	TAAR1 ant conf	Ga16 nonsel ag	TAAR1 ag count	others
COc1ccc(NC(=O)CS(=O)CC(=O)N2CCN(C3CCCC3)CC2)cc1 (configuration not stated)	0.7	0.2	17.6	-3.9	-8.8	-13.7	.	.	.	.
O=C(NNC(=O)c1cc(-c2ccccc2)nc2ccccc12)Nc1cccc(Cl)c1	-6.2	9.9	89.6*	-13.6	1.2	80.1*	38.9*	57.4*	7.7	6.0	OX1R HTRF conf=14.1;CHO-K1 HTRF=4.6
CC(C)CC(NS(=O)(=O)OCC(Cl)(Cl)Cl)c1ccccc1 (configuration not stated)	-10.8	19.9	31.8	-0.1	-5.6	86.2*	13.1	48.2	3.8	4.9
CCCC(=O)OCCNc1cc(Sc2nccn2C)c2nonc2c1[N+](=O)[O-]	29.4	-0.2	90.8*	25.2	39.8*	6.8	.	.	.	.	OX1R HTRF conf=72.1*;CHO-K1 HTRF=60.2*;GalR3 antag conf=24.0*;CNG parental=0.4
COc1ccc(C=NNc2nc3ccccc3s2)cc1	.	8.9	.	.	-4.6	6.0	.	.	.	.
Cc1ccc(C)c(Nc2cc(C(=O)NCc3cccnc3)c3ccccc3n2)c1	-14.9	12.7	25.4	-27.3	-7.5	49.7*	21.5*	44.1	8.9	6.6
CC(C)(C)C(=O)COC(=O)c1cccc(NC(=O)c2ccco2)c1	-0.2	4.9	3.4	-13.8	-3.2	12.5	.	.	.	.
O=C(NCCCCc1ccccc1)C1CC(c2ccc(C(F)(F)F)cc2)=NO1 (configuration not stated)	2.8	28.0	31.6	-8.1	-3.4	84.3*	23.0*	18.4	3.4	3.4
O=C(COc1ccccc1)Nc1cccc2c1CCCC2	-2.1	9.1	30.9	-26.4	-4.6	10.2	.	.	.	.
COc1cc(/C=N/NC(=O)c2ccncc2)ccc1O	-4.0	9.4	21.4	-1.5	-1.5	-22.0	.	.	.	.
Cc1cc(C)cc(NC(=O)c2cccc(N3C(=O)C4C5C=CC(C5)C4C3=O)c2)c1 (configuration not stated)	.	-0.2	.	.	-4.3	-22.6	.	.	.	.
COCCCN1C(=O)C(CC(=O)NCc2ccco2)CC(C(=O)N2CCOCC2)=C1C (configuration not stated)	.	5.7	.	.	-3.2	-26.1	.	.	.	.
CCOc1cc(CNc2ccc3c(c2)OCCO3)cc(Br)c1OC	-15.9	4.2	14.3	-15.2	.	11.9	.	.	.	.	GalR3 antag conf=-0.4;CNG parental=1.1
COc1cc(/C=N\NC(=O)c2ccc(-c3ccccc3)cc2)cc(OC)c1OC(C)=O	.	8.5	.	.	1.3	60.8*	29.0*	38.4	8.1	3.4
Cc1ccccc1CN1CCc2c(OCC(=O)N3CCCc4ccccc43)cccc2C1=O	-2.5	12.0	27.8	11.6	-1.5	72.1*	40.6*	53.8*	10.7	7.9
Cc1c(C(=O)Nc2cccc(Oc3ccccc3)c2)sc(=O)n1Cc1ccc(F)cc1	.	1.4	.	.	-4.0	9.1	.	.	.	.
O=C(N=Nc1c(O)[nH]c2ccccc12)c1cccc(S(=O)(=O)Nc2ccccc2Cl)c1	-20.6	10.0	84.2*	4.7	-3.6	56.3*	24.1*	41.7	4.9	0.1	OX1R HTRF conf=92.0*;CHO-K1 HTRF=2.8
NC(=S)N/N=C/c1ccc(-c2ccc([N+](=O)[O-])cc2)o1	-5.5	4.7	21.4	-9.8	-6.1	3.1	.	.	.	.
O=C(CSc1ccccc1F)OCC(=O)N1CCN(C(=O)c2ccco2)CC1	0.7	2.9	11.2	-15.3	-0.7	-1.1	.	.	.	.
COc1ccc(-c2[nH]c(-c3ccccc3)nc2SCC(=O)Nc2nccs2)cc1	-11.2	7.7	20.9	-11.7	.	48.7*	17.5	31.0	5.8	4.2
CCOC(=O)c1ccc2ncc(C(=O)OCC)c(Nc3ccc(N4CCOCC4)cc3)c2c1	-20.9	9.9	36.2	-24.6	-1.7	57.3*	36.2*	56.7*	5.9	3.4
CC(C)(C)OC(=O)C[C@@H]1C/C=C\C[C@@H](CC(=O)N[C@H](CO)Cc2ccccc2)C(=O)NC[C@H](c2ccccc2)OC1=O	-6.8	16.1	10.8	4.5	-3.8	52.5*	22.9*	41.3	5.6	7.1
O=C(O)CNc1ncccc1[N+](=O)[O-]	-12.4	3.1	+	-2.9	16.5*	-13.9	.	.	.	.	OX1R HTRF conf=32.0;CHO-K1 HTRF=46.3*;GalR3 antag conf=-0.9;CNG parental=0.0
O=S(=O)(c1cccc(F)c1)N1CCN(c2nc(-c3cccnc3)nc3ccccc23)CC1	-16.6	21.0	19.4	-6.3	-6.0	61.1*	24.1*	54.4*	8.5	11.4
COc1cccc(NC(=O)C2CCN(C(=O)[C@@H]3Cc4ccccc4CN3C(=O)OC(C)(C)C)CC2)c1	-14.6	14.6	5.0	-15.5	-6.1	52.6*	24.5*	44.3	9.9	15.1
SMILES	CHO parental Ca	TAAR1 ag	OX1R antag-1	OX1R antag-2	GalR3 antagonist	TAAR1 antag	TAAR1 nonsel count	TAAR1 ant conf	Ga16 nonsel ag	TAAR1 ag count	others
Cc1nnc(N/N=C/c2ccc([N+](=O)[O-])cc2)n1N	3.0	2.8	127.1*	-5.1	14.9*	-36.8	.	.	.	.	OX1R HTRF conf=38.0;CHO-K1 HTRF=75.8*;GalR3 antag conf=4.2;CNG parental=0.2
COc1ccc(NC(=O)C2CCN(c3nc(-c4ccc(OC)cc4)no3)CC2)cc1	-3.9	2.8	1.9	1.2	.	-4.2	.	.	.	.
Oc1c(Br)cc(Br)cc1C=NCc1ccc(F)cc1	-8.3	5.3	-29.0	-7.1	34.2*	52.0*	27.2*	27.7	0.8	14.0	GalR3 antag conf=5.3;CNG parental=0.1
CC(NC(=O)c1ccccc1Cl)NC(=O)c1ccccc1Cl	.	6.2	.	.	-7.5	8.7	.	.	.	.
Cc1c(C(=O)N2CCN(Cc3ccc4c(c3)OCO4)CC2)sc2ncnc(N3CCN(c4ccccc4F)CC3)c12	-12.2	4.5	8.5	-12.9	5.5	77.3*	34.2*	50.4*	8.1	5.3
COc1ccccc1N(CC(=O)N1CCc2ccccc2C1)S(C)(=O)=O	-16.5	10.2	15.6	-26.6	-3.4	-7.1	.	.	.	.

Screening results: PubChem, The Scripps Research Institute Molecular Screening Center
